Among the data in the array DNA melting data of Ke et al. (doi:10.1101/2024.01.08.574731) are Tm and folding enthalpy values, retold here.

A short description of data set [1]: melting temperature; fluorescence melt of hairpins on a sequencing array, two-state fit, raised by 9.35 °C to match UV melts. As to conditions: sodium 0.088 M. In short, it runs like this:
(§1)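 Melting temperature and folding enthalpy were obtained by bootstrapped two-state fitting. Fits used Cy3 fluorescence of library hairpins with annealed Cy3 and quencher oligos on a sequenced MiSeq flow cell, imaged in 50 mM Na-HEPES pH 8.0, 25 mM NaCl in 2.5 °C steps up to 60 °C and normalised to pre-quench Cy3 and control constructs. Four replicates were combined by inverse-variance weighting, and fitted temperatures were raised by 9.35 °C to match UV melts.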

Data set [2] is described as follows: folding enthalpy; higher = less favourable; fluorescence melt of hairpins on a sequencing array, two-state fit. As to conditions: sodium 0.088 M. In short, it runs like this:
as §1

GGCATTACGAAAGTAGCC (((..(((....)))))): the Tm in data set [1] was 43.1 °C. Also, the folding enthalpy in data set [2] was -21.8 kcal/mol.

For GGCATTGAAAAATGCC ((((((....)))))), the Tm in data set [1] was determined as 61.5 °C. Further, in data set [2], the folding enthalpy is -36.2 kcal/mol.

Consider GGCATTGGAAACAATACC ((.((((....)))).)), for which, in data set [1], the Tm is 36.6 °C. Also, the folding enthalpy in data set [2] is -25.4 kcal/mol.

As to GGCATTGGAAACAGTGTC (.((.((....)).)).), the Tm in data set [1] is 31.9 °C. Moreover, the folding enthalpy in data set [2] is -17 kcal/mol.

For GGCATTGGAAACGATGCC (((((.(....).))))), the Tm in data set [1] came out at 55.6 °C. Moreover, the folding enthalpy in data set [2] is -42.5 kcal/mol.

Turning to GGCATTTCGAAAGAAGCC (((..(((....)))))), the Tm in data set [1] was found to be 34.4 °C. The folding enthalpy in data set [2] was -20.2 kcal/mol.

For GGCCAACGAAAGTTGCC (((.(((....)))))), in data set [1], the Tm turned out to be 54.3 °C. Moreover, the folding enthalpy in data set [2] is -20 kcal/mol.

As to GGCCACCGAAAGGTCGCC (((.(((....))).))), the Tm in data set [1] was found to be 53.3 °C. In addition, the folding enthalpy in data set [2] is -49.2 kcal/mol.

GGCCACCGAAAGGTTGCC (((.(((....))).))): the Tm in data set [1] turned out to be 58.1 °C. Moreover, the folding enthalpy in data set [2] is -44.3 kcal/mol.

With GGCCACGAAAGTGATGCC ((((((....)))..))), the Tm in data set [1] amounted to 51 °C. The folding enthalpy in data set [2] is -27.6 kcal/mol.

GGCCACGAAAGTGCAGCC ((((((....)))..))): in data set [1], the Tm stood at 49.9 °C. Also, the folding enthalpy in data set [2] is -19.9 kcal/mol.

For the sequence GGCCACGAAAGTGTAGCC ((((((....)))..))), in data set [1], the Tm worked out at 53.1 °C. For the same sequence, the folding enthalpy in data set [2] was -25 kcal/mol.

With GGCCACGAAAGTGTCGCC ((((((....)))..))), the Tm in data set [1] was 50 °C. Further, the folding enthalpy in data set [2] is -21.3 kcal/mol.

In the case of GGCCACGGAAACACGGCC ((((..(....)..)))), the Tm in data set [1] is 47.8 °C. Also, the folding enthalpy in data set [2] was -32.5 kcal/mol.

Consider GGCCACGGAAACGCGGCC ((((.((....)).)))), for which the Tm in data set [1] stood at 66.5 °C. Besides, the folding enthalpy in data set [2] is -40.4 kcal/mol.

As for GGCCACGGAAACGTAGCC (((.(((....))).))), the Tm in data set [1] is 50.8 °C. Further, the folding enthalpy in data set [2] is -28 kcal/mol.

For the sequence GGCCACGGAAACGTGGTC (.(((((....))))).), the Tm in data set [1] was 64.9 °C. Further, the folding enthalpy in data set [2] was -25.7 kcal/mol.

Turning to GGCCAGCGAAAGCTAGCC (((.(((....))).))), the Tm in data set [1] worked out at 56.4 °C. Moreover, the folding enthalpy in data set [2] was -29.6 kcal/mol.

As to GGCCAGTCGAAAGACGCC (((..(((....)))))), the Tm in data set [1] came out at 50.1 °C. Also, in data set [2], the folding enthalpy was -18.2 kcal/mol.

For the sequence GGCCATCGAAAGATGCC (((.(((....)))))), in data set [1], the Tm was 54.9 °C. Also, the folding enthalpy in data set [2] was -19.8 kcal/mol.

On to GGCCATGGAAACACGGCC ((((.((....)).)))), for which the Tm in data set [1] was found to be 51.7 °C. The folding enthalpy in data set [2] is -45.4 kcal/mol.

As for GGCCCAACGAAAGTTGCC (((..(((....)))))), the Tm in data set [1] stood at 32.5 °C. The folding enthalpy in data set [2] was -13.9 kcal/mol.

Regarding GGCCCACGAAAGTGGCC (((.(((....)))))), the Tm in data set [1] came out at 65.4 °C. Besides, in data set [2], the folding enthalpy is -17.8 kcal/mol.

Turning to GGCCCAGCGAAAGCTGCC (((..(((....)))))), the Tm in data set [1] came out at 36 °C. Moreover, the folding enthalpy in data set [2] was -8.49 kcal/mol.

Turning to GGCCCAGGAAACCGGACC ((.((.(....).)).)), in data set [1], the Tm stood at 33.5 °C. In data set [2], the folding enthalpy is -27.4 kcal/mol.

For the sequence GGCCCAGGAAACCGGGCC (((((.(....).))))), the Tm in data set [1] was found to be 63.5 °C. Besides, in data set [2], the folding enthalpy is -42.2 kcal/mol.

Turning to GGCCCCGAAAGGGATGCC ((((((....)))..))), the Tm in data set [1] was determined as 56.8 °C. For the same sequence, in data set [2], the folding enthalpy is -22.2 kcal/mol.

With GGCCCCGAAAGGGCTGCC ((((((....)))..))), in data set [1], the Tm is 68.2 °C. In addition, in data set [2], the folding enthalpy is -15.1 kcal/mol.

As to GGCCCCGGAAACAGGGCC (((((.(....).))))), the Tm in data set [1] was 58.2 °C. Further, the folding enthalpy in data set [2] is -43.7 kcal/mol.

GGCCCCGGAAACGGAGCC (((.(((....))).))): the Tm in data set [1] is 56.6 °C. The folding enthalpy in data set [2] is -31.1 kcal/mol.

In the case of GGCCCGCCGAAAGGCGCC (((..(((....)))))), the Tm in data set [1] was determined as 38 °C. In data set [2], the folding enthalpy was -7.51 kcal/mol.

GGCCCGGGAAACCGGACC ((.((((....)))).)): the Tm in data set [1] came to 57.5 °C. For the same sequence, the folding enthalpy in data set [2] was -29.3 kcal/mol.

Consider GGCCCTCGAAAGAGCGCC (((.(((....))).))), for which the Tm in data set [1] came to 51.6 °C. Moreover, the folding enthalpy in data set [2] was -35.2 kcal/mol.

Regarding GGCCCTCGAAAGAGGCC (((.(((....)))))), the Tm in data set [1] amounted to 58.4 °C. Moreover, the folding enthalpy in data set [2] was -21.3 kcal/mol.

In the case of GGCCCTGGAAACAGGACC ((.((((....)))).)), the Tm in data set [1] worked out at 51 °C. In data set [2], the folding enthalpy was -35.3 kcal/mol.

Turning to GGCCGAGGAAACCCAGCC (((.(.(....).).))), the Tm in data set [1] was determined as 29.6 °C. Further, the folding enthalpy in data set [2] was -11.8 kcal/mol.

Consider GGCCGCCCGAAAGGGGCC (((..(((....)))))), for which, in data set [1], the Tm is 62 °C. In data set [2], the folding enthalpy was -15 kcal/mol.
